According to ChEMBL document CHEMBL1155775, “Pharmacokinetics of the antiviral agent beta-D-2'-deoxy-2'-fluoro-2'-C-methylcytidine in rhesus monkeys” (Antimicrob Agents Chemother, 2007):
Values belong to the molecule of their own block, whether it stands above or below them.

Columns and labels:
[1] = AUC in rhesus monkey at 33.3 mg/kg, iv administered as single dose; type: ADME, organism-based, Macaca mulatta; parameters: dose 33.3 mg/kg, route intravenous; conditions: plasma
In short: (§1)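 Three rhesus monkeys; single 33.3 mg/kg oral dose by gastric intubation in water, then after ≥4-week washout i.v. bolus via femoral vein in sterile normal saline; anesthetized (ketamine plus Telazol i.m.) for 4 h. Femoral venous blood at 0–24 h; serum by HPLC-UV 270 nm, 3TC internal standard. Noncompartmental analysis per animal and pooled; AUC by trapezoid extrapolated to infinity; F = AUCoral/AUCi.v.; MAT = MRToral − MRTi.v.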

[2] = Metabolic stability in rhesus monkey whole blood at 1000 dpm/pmol after 10 hrs at 37 degC; type: ADME, tissue-based, Macaca mulatta; conditions: read-out: Stability
In short: (§2)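 3H-labeled nucleoside (10 μM, 1,000 dpm/pmol) incubated in human or monkey whole blood at 37°C for 0–48 h. Aliquots centrifuged, supernatant extracted with acetonitrile, dried, redissolved in water and run on ion-pairing reverse-phase C18 HPLC (ammonium acetate/tetrabutylammonium phosphate pH 7.0, methanol) to measure parent and deaminated product. Each time point in replicate.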

[3] = Metabolic stability in rhesus monkey whole blood at 1000 dpm/pmol after 2 hrs at 37 degC; type: ADME, tissue-based, Macaca mulatta; conditions: read-out: Stability; in short: as §2
[4] = Metabolic stability in human whole blood at 1000 dpm/pmol after 8 hrs at 37 degC; type: ADME, tissue-based; conditions: read-out: Stability; in short: as §2
HepG2 = assay: Cytotoxicity against human HepG2 cells; type: cell-based
[5] = Metabolic stability in human whole blood at 1000 dpm/pmol after 0.5 hrs at 37 degC; type: ADME, tissue-based; conditions: read-out: Stability; in short: as §2
[6] = Metabolic stability in rhesus monkey whole blood at 1000 dpm/pmol after 0.5 hrs at 37 degC; type: ADME, tissue-based, Macaca mulatta; conditions: read-out: Stability; in short: as §2
[7] = Metabolic stability in human whole blood at 1000 dpm/pmol after 1 hr at 37 degC; type: ADME, tissue-based; conditions: read-out: Stability; in short: as §2
[8] = Metabolic stability in rhesus monkey whole blood at 1000 dpm/pmol after 24 hrs at 37 degC; type: ADME, tissue-based, Macaca mulatta; conditions: read-out: Stability; in short: as §2
[9] = Apparent oral clearance in rhesus monkey at 33.3 mg/kg, po administered as single dose; type: ADME, organism-based, Macaca mulatta; parameters: dose 33.3 mg/kg, route oral; conditions: in vivo; in short: as §1
Rhesus monkey [10] = assay: Apparent volume of distribution with respect to bioavailability in rhesus monkey at 33.3 mg/kg, iv administered as single dose; type: ADME, organism-based, Macaca mulatta; conditions: in vivo; in short: as §1
[11] = Clearance in rhesus monkey at 33.3 mg/kg, iv administered as single dose; conditions: in vivo
[12] = Metabolic stability in human whole blood at 1000 dpm/pmol after 48 hrs at 37 degC; type: ADME, tissue-based; conditions: read-out: Stability; in short: as §2
[13] = Clearance in rhesus monkey at 33.3 mg/kg, po administered as single dose; type: ADME, organism-based, Macaca mulatta; parameters: dose 33.3 mg/kg, route oral; conditions: in vivo; in short: as §1
Hepatitis C virus = assay: Antiviral activity against HCV in human Huh7 cells by replicon based assay; type: functional, Hepacivirus hominis; conditions: Huh-7
[14] = Metabolic stability in human whole blood at 1000 dpm/pmol after 4 hrs at 37 degC; type: ADME, tissue-based; conditions: read-out: Stability; in short: as §2
[15] = Metabolic stability in rhesus monkey whole blood at 1000 dpm/pmol after 0.25 hrs at 37 degC; type: ADME, tissue-based, Macaca mulatta; conditions: read-out: Stability; in short: as §2
[16] = Metabolic stability in human whole blood at 1000 dpm/pmol after 2 hrs at 37 degC; type: ADME, tissue-based; conditions: read-out: Stability; in short: as §2
[17] = Stability in rhesus monkey urine at 33.3 mg/kg assessed as unchanged drug dose administered as single dose during 8 hrs; type: ADME, organism-based, Macaca mulatta; parameters: dose 33.3 mg/kg; conditions: read-out: Stability
In short: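 Catheterized rhesus monkeys given single 33.3 mg/kg oral or i.v. dose; urine collected in intervals over 0–8 h, kept on ice then frozen at −70°C; diluted 20-fold (oral) or 50-fold (i.v.), 3TC internal standard added, parent and deaminated uridine metabolite quantified by HPLC-UV 270 nm; percent of dose recovered.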

[18] = Metabolic stability in rhesus monkey whole blood at 1000 dpm/pmol after 4 hrs at 37 degC; type: ADME, tissue-based, Macaca mulatta; conditions: read-out: Stability; in short: as §2
[19] = Tmax in rhesus monkey at 33.3 mg/kg, iv administered as single dose; type: ADME, organism-based, Macaca mulatta; parameters: dose 33.3 mg/kg, route intravenous; conditions: in vivo
In short: (§3)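 Three rhesus monkeys, anesthetised with ketamine plus tiletamine/zolazepam, received a single 33.3 mg/kg bolus in sterile normal saline via the femoral vein. Serum was acetonitrile-extracted with 3TC as internal standard and assayed by reverse-phase HPLC-UV at 270 nm. Peak concentration and its time were taken as observed; noncompartmental analysis.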

[20] = Volume of distribution at steady state in rhesus monkey at 33.3 mg/kg, iv administered as single dose; type: ADME, organism-based, Macaca mulatta; parameters: dose 33.3 mg/kg, route intravenous; conditions: in vivo, read-out: Vdss; in short: as §1
[21] = Mean residence time in rhesus monkey at 33.3 mg/kg, iv administered as single dose; type: ADME, organism-based, Macaca mulatta; parameters: dose 33.3 mg/kg, route intravenous; conditions: in vivo; in short: as §1
[22] = Drug level in rhesus monkey cerebrospinal fluid assessed as 2'-deoxy-2'-fluoro-2'-C-methyluridine level at 33.3 mg/kg, iv administered as single dose after 1 hr; type: ADME, organism-based, Macaca mulatta; parameters: dose 33.3 mg/kg, route intravenous; conditions: in vivo, read-out: Drug uptake
In short: (§4)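 Same three anesthetized rhesus monkeys given single 33.3 mg/kg oral (water, gastric intubation) or i.v. (saline, femoral vein) dose. CSF taken 1 h post-dose by cisternal or lumbar tap; 3TC internal standard added, analyzed by reverse-phase HPLC with UV detection at 270 nm against standards in water (0.1–25 μg/ml).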

Rhesus monkey [23] = assay: Mean absorption time in rhesus monkey at 33.3 mg/kg, po administered as single dose; type: ADME, organism-based, Macaca mulatta; parameters: dose 33.3 mg/kg, route oral; conditions: in vivo; in short: as §1
[24] = Metabolic stability in rhesus monkey whole blood at 1000 dpm/pmol after 48 hrs at 37 degC; type: ADME, tissue-based, Macaca mulatta; conditions: read-out: Stability; in short: as §2
[25] = Metabolic stability in rhesus monkey whole blood at 1000 dpm/pmol after 1 hr at 37 degC; type: ADME, tissue-based, Macaca mulatta; conditions: read-out: Stability; in short: as §2
[26] = Metabolic stability in human whole blood at 1000 dpm/pmol after 10 hrs at 37 degC; type: ADME, tissue-based; conditions: read-out: Stability; in short: as §2
[27] = Terminal half life in rhesus monkey at 33.3 mg/kg, iv administered as single dose; type: ADME, organism-based, Macaca mulatta; parameters: dose 33.3 mg/kg, route intravenous; conditions: in vivo, read-out: beta t1/2 (converted); in short: as §1
[28] = Oral bioavailability in rhesus monkey at 33.3 mg/kg, po administered as single dose; type: ADME, organism-based, Macaca mulatta; conditions: in vivo; in short: as §1
[29] = Drug level in rhesus monkey cerebrospinal fluid at 33.3 mg/kg, iv administered as single dose after 1 hr; type: ADME, organism-based, Macaca mulatta; parameters: dose 33.3 mg/kg, route intravenous; conditions: read-out: Drug uptake; in short: as §4
[30] = Metabolic stability in rhesus monkey whole blood at 1000 dpm/pmol after 8 hrs at 37 degC; type: ADME, tissue-based, Macaca mulatta; conditions: read-out: Stability; in short: as §2
[31] = Metabolic stability in human whole blood at 1000 dpm/pmol after 0.25 hrs at 37 degC; type: ADME, tissue-based; conditions: read-out: Stability; in short: as §2
[32] = Cmax in rhesus monkey at 33.3 mg/kg, iv administered as single dose; type: ADME, organism-based, Macaca mulatta; parameters: dose 33.3 mg/kg, route intravenous; conditions: in vivo; in short: as §3
[33] = Apparent volume of distribution with respect to bioavailability in rhesus monkey at 33.3 mg/kg, po administered as single dose; type: ADME, organism-based, Macaca mulatta; conditions: in vivo, read-out: Vc/F; in short: as §1
[34] = Terminal half life in rhesus monkey at 33.3 mg/kg, po administered as single dose; type: ADME, organism-based, Macaca mulatta; parameters: dose 33.3 mg/kg, route oral; conditions: in vivo, read-out: beta t1/2 (converted); in short: as §1
[35] = Mean residence time in rhesus monkey at 33.3 mg/kg, po administered as single dose; type: ADME, organism-based, Macaca mulatta; parameters: dose 33.3 mg/kg, route oral; conditions: in vivo; in short: as §1
[36] = Metabolic stability in human whole blood at 1000 dpm/pmol after 24 hrs at 37 degC; type: ADME, tissue-based; conditions: read-out: Stability; in short: as §2
[37] = Drug level in rhesus monkey cerebrospinal fluid at 33.3 mg/kg, po administered as single dose after 1 hr; type: ADME, organism-based, Macaca mulatta; parameters: dose 33.3 mg/kg, route oral; conditions: read-out: Drug uptake; in short: as §4
[38] = AUC in rhesus monkey at 33.3 mg/kg, po administered as single dose; type: ADME, organism-based, Macaca mulatta; parameters: dose 33.3 mg/kg, route oral; conditions: plasma; in short: as §1
[39] = Metabolic stability in human whole blood assessed as 2'-deoxy-2'-fluoro-2'-C-methyluridine level at 1000 dpm/pmol after 24 hrs at 37 degC; type: ADME, tissue-based; in short: as §2
[40] = Metabolic stability in rhesus monkey whole blood assessed as 2'-deoxy-2'-fluoro-2'-C-methyluridine level at 1000 dpm/pmol after 24 hrs at 37 degC; type: ADME, tissue-based, Macaca mulatta; in short: as §2

Compound: C[C@@]1(F)[C@H](O)[C@@H](CO)O[C@H]1n1ccc(N)nc1=O
AUC [1]: 235 µM·h
remaining at 10 h [2]: 97.2%
remaining at 2 h [3]: 100%
remaining at 8 h [4]: 100%
Activity (HepG2): > 100 µM
remaining at 0.5 h [5]: 100%
remaining at 0.5 h [6]: 100%
remaining at 1 h [7]: 100%
remaining at 24 h [8]: 93.1%
CL/F [9]: 48 mL/min/kg
Vc/F (Rhesus monkey [10]): 4.8 L/kg
clearance [11]: 10 mL/min/kg
remaining at 48 h [12]: 83.7%
CL/F [13]: 48 mL/min/kg
EC90 (Hepatitis C virus): 5.4 µM
remaining at 4 h [14]: 100%
remaining at 0.25 h [15]: 100%
remaining at 2 h [16]: 100%
dose excreted at 8 h [17]: 6%
remaining at 4 h [18]: 100%
Tmax [19]: 0.25 h
Vd [20]: 1.51 L/kg
MRT [21]: 2.5 h
concentration [22]: 1380 nM
MAT (Rhesus monkey [23]): 4.61 h
remaining at 48 h [24]: 80%
remaining at 1 h [25]: 100%
remaining at 10 h [26]: 99.1%
half-life [27]: 4.54 h
bioavailability [28]: 24%
concentration at 1 h [29]: 3670 nM
remaining at 8 h [30]: 100%
remaining at 0.25 h [31]: 100%
Cmax [32]: 154000 nM
Vd/F [33]: 21.9 L/kg
half-life [34]: 5.64 h
MRT [35]: 7.11 h
remaining at 24 h [36]: 95.1%
concentration at 1 h [37]: 280 nM
AUC [38]: 44.1 µM·h

Stability [39]: 4.9%
Stability [40]: 6.9%
Compound: C[C@@]1(F)[C@H](O)[C@@H](CO)O[C@H]1n1ccc(=O)[nH]c1=O
